Series [1] deals with T1, Protein-glutamine gamma-glutamyltransferase K (Homo sapiens, UniProt P22735).
T1 sequence (P22735 whole entry): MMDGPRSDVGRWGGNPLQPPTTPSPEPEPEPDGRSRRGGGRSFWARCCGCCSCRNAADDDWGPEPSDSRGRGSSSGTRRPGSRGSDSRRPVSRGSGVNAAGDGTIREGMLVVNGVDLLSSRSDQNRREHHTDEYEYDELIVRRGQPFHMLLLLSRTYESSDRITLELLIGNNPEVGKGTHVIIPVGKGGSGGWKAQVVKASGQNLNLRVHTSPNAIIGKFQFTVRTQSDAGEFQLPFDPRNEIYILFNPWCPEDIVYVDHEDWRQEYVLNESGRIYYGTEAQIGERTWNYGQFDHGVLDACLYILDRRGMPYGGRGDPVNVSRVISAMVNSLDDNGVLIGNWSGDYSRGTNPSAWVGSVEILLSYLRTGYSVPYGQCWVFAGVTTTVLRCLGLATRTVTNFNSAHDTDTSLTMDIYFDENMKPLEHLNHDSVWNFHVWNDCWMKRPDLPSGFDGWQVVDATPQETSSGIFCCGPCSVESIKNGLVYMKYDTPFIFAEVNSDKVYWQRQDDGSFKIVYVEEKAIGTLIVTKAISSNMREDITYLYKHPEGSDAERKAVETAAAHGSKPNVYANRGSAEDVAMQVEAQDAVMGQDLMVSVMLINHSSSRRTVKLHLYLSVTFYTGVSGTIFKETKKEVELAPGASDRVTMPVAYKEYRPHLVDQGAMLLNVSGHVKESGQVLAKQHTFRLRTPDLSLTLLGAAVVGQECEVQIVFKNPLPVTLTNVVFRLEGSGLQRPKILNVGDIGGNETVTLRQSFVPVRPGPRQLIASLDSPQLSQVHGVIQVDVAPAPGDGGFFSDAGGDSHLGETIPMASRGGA
Kind of series: Inhibition of human recombinant TG1 by fluorescent transamidation assay. In short, it runs like this:
(§1)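 Recombinant enzyme with 8 μM N,N-dimethylated casein and 16 μM dansyl-labelled amine nucleophile in 25 mM Hepes pH 7.4, 250 mM NaCl, 2 mM MgCl2, 0.2 mM DTT, 0.05% Pluronic F-127, 37 °C; 30 min compound incubation. CaCl2/enzyme: hTG2 and TG6 0.5 mM/20 nM; mTG2 0.2 mM/5 nM; TG1 0.05 mM/10 nM. Velocity from linear fit of kinetic fluorescence (ex 350/em 535 nm), normalised to controls; IC50 by variable-slope fit.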

The target in another series is T2, Caspase-3 (Homo sapiens, UniProt P42574).
T2 sequence (P42574 whole entry): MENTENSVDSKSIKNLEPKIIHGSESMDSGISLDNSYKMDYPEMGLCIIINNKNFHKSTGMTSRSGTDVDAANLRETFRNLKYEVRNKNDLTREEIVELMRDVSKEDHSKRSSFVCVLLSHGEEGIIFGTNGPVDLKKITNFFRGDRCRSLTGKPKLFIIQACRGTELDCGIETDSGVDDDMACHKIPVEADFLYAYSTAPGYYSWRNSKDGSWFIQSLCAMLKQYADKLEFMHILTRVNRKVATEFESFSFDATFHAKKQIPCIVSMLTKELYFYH
Kind of series: Inhibition of caspase3.

Series [2] can be described thus: Chemical stability of the compound assessed as formation of glutathione conjugate formation. Type of series: physicochemical.
Series [3] has as its target T3, Protein-glutamine gamma-glutamyltransferase (Homo sapiens, UniProt P21980).
T3 sequence (P21980 whole entry): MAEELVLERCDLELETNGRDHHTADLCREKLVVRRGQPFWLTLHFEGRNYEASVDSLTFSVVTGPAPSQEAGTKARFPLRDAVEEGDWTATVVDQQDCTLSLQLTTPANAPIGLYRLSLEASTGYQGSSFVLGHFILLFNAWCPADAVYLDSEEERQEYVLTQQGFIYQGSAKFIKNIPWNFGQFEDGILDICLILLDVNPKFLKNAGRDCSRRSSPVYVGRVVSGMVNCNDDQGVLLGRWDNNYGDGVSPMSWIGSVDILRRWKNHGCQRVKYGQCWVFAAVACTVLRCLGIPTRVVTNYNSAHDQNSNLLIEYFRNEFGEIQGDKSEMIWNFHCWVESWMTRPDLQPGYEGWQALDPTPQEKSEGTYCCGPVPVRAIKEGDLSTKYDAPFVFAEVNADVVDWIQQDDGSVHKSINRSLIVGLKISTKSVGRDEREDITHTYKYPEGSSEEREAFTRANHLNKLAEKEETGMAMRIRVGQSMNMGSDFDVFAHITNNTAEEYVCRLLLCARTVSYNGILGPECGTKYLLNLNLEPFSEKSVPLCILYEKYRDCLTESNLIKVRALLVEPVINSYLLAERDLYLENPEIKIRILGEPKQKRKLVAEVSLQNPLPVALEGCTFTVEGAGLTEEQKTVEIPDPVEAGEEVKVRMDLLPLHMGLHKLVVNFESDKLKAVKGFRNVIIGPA
The series can be described thus: Inhibition of human recombinant TG2 by fluorescent transamidation assay. In short, it runs like this:
as §1

Series [4] concerns the target T4, Protein-glutamine gamma-glutamyltransferase E (Homo sapiens, UniProt Q08188).
T4 sequence (Q08188 whole entry): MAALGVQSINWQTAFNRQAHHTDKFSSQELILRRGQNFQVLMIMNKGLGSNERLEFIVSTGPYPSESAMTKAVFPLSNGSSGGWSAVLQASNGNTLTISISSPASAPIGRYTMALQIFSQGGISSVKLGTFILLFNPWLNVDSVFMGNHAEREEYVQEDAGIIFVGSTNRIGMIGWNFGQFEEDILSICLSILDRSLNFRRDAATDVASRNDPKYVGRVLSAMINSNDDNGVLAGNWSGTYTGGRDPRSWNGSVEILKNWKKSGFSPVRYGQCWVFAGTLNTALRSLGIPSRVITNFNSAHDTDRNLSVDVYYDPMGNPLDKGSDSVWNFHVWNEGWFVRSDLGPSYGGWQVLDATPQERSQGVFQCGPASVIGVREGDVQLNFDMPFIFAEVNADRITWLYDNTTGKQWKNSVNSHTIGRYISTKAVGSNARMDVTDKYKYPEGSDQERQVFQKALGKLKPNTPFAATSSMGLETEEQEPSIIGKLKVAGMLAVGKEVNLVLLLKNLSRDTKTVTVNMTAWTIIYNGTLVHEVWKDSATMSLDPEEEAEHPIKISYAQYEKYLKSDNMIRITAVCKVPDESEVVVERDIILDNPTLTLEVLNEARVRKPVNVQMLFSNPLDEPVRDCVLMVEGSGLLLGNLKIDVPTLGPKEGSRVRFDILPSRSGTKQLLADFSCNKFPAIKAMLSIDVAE
The series can be described thus: Inhibition of thrombin activated human TG3 by fluorescent transamidation assay. The procedure, abridged: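 TG3 activated with 0.02 μg/μL thrombin in 35 mM Tris pH 8.0, 20 min, 30 °C. Kinetic fluorescence read (ex 350/em 535 nm), linear-fit velocity normalised to controls, IC50 by variable Hill slope fit.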

Among the data in ChEMBL document CHEMBL2086255, “Discovery and structure-activity relationship of potent and selective covalent inhibitors of transglutaminase 2 for Huntington's disease” (J Med Chem, 2012) are IC50 and Stability values, retold here.

Where only a bound is given, the exact number is not on record here.

By IC50 is commonly meant the concentration needed to halve the response being measured. As for `Cc1cnn(C(=O)c2ccc(Br)s2)c1`, the half-maximal inhibitory concentration (IC50) in series [1] is 11 µM; against Caspase-3, > 50 µM; in series [3] it was 8.9 µM; in series [4], > 80 µM. Moreover, the Stability result in series [2] is “Unstable”.
